{"data": "Results collected from several papers", "target": "Inhibitor of nuclear factor kappa-B kinase subunit alpha (CHUK, Homo sapiens, UniProt O15111)", "Sequence (O15111 1-745, as in one of the studies)": "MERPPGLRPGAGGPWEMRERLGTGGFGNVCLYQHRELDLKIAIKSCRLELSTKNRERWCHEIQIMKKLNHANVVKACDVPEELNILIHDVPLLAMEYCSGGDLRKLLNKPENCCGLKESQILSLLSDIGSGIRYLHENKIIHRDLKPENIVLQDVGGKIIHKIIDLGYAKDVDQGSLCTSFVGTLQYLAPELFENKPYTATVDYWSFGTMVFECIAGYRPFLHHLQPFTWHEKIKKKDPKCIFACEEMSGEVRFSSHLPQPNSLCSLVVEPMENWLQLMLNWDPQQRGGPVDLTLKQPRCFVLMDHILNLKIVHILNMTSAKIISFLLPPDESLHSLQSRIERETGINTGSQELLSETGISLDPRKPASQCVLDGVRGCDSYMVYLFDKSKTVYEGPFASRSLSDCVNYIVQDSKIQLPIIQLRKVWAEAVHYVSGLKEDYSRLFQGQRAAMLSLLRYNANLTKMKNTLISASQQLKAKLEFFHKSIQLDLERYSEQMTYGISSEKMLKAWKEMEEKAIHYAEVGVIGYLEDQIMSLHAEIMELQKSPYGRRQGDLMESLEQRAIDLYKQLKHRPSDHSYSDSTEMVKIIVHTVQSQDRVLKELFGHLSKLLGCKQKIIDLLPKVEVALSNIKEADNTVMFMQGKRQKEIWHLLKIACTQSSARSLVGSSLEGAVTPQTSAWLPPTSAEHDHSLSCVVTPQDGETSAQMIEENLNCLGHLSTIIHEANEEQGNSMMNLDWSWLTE"}
{"test": "binding", "setting": "1 µM", "measurement": "remaining binding", "result": "94%", "SMILES": "COc1ccc2oc(-c3ccc4nc(N)oc4c3)c/c(=N\\c3ccccc3NC(=O)CCN)c2c1"}
{"test": "cell-free assay, competition with immobilised ligand", "setting": "25 µM", "measurement": "remaining binding", "result": "85%", "SMILES": "N#Cc1ccc(NC(=O)Nc2ccccc2)cc1"}
{"test": "binding", "setting": "1 µM", "measurement": "remaining binding", "result": "89%", "SMILES": "COc1ccc2[nH]c3c4[nH]c5ccc(OC)cc5c4c4c(c3c2c1)C(=O)NC4=O"}
{"test": "cell-free assay", "setting": "1 µM", "measurement": "remaining signal", "result": "100%", "SMILES": "C#Cc1cnc(Nc2ccnc(CO)c2)nc1Nc1ccccc1S(C)(=O)=NC#N (centres unmarked)"}
{"test": "enzyme activity, inhibitor", "setting": "1 µM", "measurement": "inhibition", "result": "16%", "SMILES": "C=CC(=O)N1CCC[C@@H](n2nc(-c3ccc(Oc4ccccc4)cc3)c3c(N)ncnc32)C1"}
{"test": "cell-free assay", "setting": "1 µM", "measurement": "remaining signal", "result": "76%", "SMILES": "C[C@H]1CC[C@H](n2c3cnccc3c3cnc(Nc4ccc5c(n4)CCN(C(=O)CO)C5)nc32)CC1"}
{"test": "enzyme activity, inhibitor", "setting": "1 µM", "measurement": "inhibition", "result": "0%", "SMILES": "C=CC(=O)N1CCC([C@@H]2CCNc3c(C(N)=O)c(-c4ccc(Oc5ccccc5)cc4)nn32)CC1"}
{"test": "binding, competition with immobilised ligand", "setting": "0.5 µM", "measurement": "remaining binding", "result": "100%", "SMILES": "CCCCC(=O)Nc1ccc(-c2ccc3ncn(CCC)c(=O)c3c2)cn1"}
